The list is not random: actives were taken first. Their share in the collection is about 5.7%.
T cruzi repl: T. cruzi replication inhibition; 1.4% of 300,000 active; AID 1885; T. cruzi beta-gal in NIH3T3, luminescence, 90 h; inhibition, % (concentration not given with the values);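 active means mean inhibition across valid replicates above about 55%, limit read from the data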;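 further: signal also drops with host cell toxicity which is not excluded here; 0% = plate median of DMSO wells and 100% = zero luminescence signal; higher percent means less beta-gal luminescence so fewer parasites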
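assay system = mouse NIH/3T3 fibroblasts infected with β-gal-expressing T. cruzi Tulahuen C4 | input = 5,000 NIH/3T3 host cells per well | buffer or medium = DMEM plus 2% FBS | timing = 3 h host attachment, then at least 90 h co-culture | measured by = GalScreen luminescence, 60 min | evaluation = luminescence reflecting intracellular parasite burden, expressed as percent inhibition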
Mdm2 MdmX PPI: human Mdm2/MdmX binding inhibition | inhibition, % at 8 µM | AID 485346 | 3% of 330,000 active | SaOS-2 split-luciferase Mdm2/MdmX complementation, luminescence | O15151+Q00987;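 active means inhibition of at least 50% at 8 µM in the primary screen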
Target sequence (O15151 whole entry, looked up): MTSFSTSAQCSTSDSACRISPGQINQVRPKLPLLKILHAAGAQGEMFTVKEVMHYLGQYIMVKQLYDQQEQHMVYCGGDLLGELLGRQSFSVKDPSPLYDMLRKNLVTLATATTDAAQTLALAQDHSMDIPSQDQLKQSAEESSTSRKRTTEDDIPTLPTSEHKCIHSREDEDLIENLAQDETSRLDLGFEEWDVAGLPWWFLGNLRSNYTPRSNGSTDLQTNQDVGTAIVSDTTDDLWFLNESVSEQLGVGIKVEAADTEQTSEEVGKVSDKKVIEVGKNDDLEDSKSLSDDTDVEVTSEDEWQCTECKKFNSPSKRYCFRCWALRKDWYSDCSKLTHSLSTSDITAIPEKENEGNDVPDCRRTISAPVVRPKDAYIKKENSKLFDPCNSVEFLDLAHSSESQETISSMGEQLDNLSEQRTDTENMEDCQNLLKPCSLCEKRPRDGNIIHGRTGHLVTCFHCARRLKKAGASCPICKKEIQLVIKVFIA
Target sequence (Q00987 whole entry, looked up): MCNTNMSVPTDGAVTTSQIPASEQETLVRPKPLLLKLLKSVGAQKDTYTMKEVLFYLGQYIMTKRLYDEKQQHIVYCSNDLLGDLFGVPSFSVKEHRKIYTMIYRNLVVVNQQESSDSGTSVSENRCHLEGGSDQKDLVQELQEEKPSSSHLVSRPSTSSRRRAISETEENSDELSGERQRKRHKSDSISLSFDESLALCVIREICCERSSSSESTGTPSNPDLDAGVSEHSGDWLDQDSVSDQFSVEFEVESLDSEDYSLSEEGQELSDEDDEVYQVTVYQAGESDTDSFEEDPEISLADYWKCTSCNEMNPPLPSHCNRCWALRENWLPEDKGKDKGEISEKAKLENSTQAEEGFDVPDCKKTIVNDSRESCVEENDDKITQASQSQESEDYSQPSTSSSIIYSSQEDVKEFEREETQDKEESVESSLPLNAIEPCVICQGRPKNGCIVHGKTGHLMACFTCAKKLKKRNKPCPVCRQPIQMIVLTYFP
Beta cell apopt: beta cell apoptosis inhibition. INS-1E cytokine-induced death, ATP luminescence, 48 h; percent of positive-control rescue, neutral wells zero. 0.8% of 300,000 active. protection from apoptosis, % (concentration not given with the values). AID 435005;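 active means Every replicate reaches about 75%, or at least half do and their mean reaches it too, limit read from the data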;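 further: 0% = cytokine-treated negative control wells and 100% = positive control rescue; higher means more ATP so stronger rescue from cytokine killing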
SKKanGAS inh: blocks kanamycin growth of S. pyogenes SKKanGAS strain. BacTiter-Glo, 6 h. 1.3% of 300,000 active. inhibition, % at 7.5 µM;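 active means mean replicate score, as percent of positive control median, at least 50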;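 further: strain carries kanamycin resistance gene driven by streptokinase promoter and grows in 40 µg/ml kanamycin; loss of luminescence reflects streptokinase promoter inhibition or plain growth inhibition; 0% = median of DMSO wells and 100% = positive control at its reference dose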
CSC inhib: cancer stem cell inhibition; 1.1% of 300,000 active; cancer stem cell-like cells viability, luminescence; inhibition, % at 7.5 µM; in the data active means inhibition above about 75%; tested in HMLE shEcad cells
Calb FLC: affects C. albicans growth with fluconazole; C. albicans CaCi-2 + fluconazole, Alamar Blue growth, 48 h; growth inhibition, % (no concentration beside the values); 0.57% of 300,000 active;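 active means growth inhibition above about 58% in most replicates, limit read from the data, passing the limit was not always enough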;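 further: all wells also contain fluconazole at 8 µg/ml as a sub-toxic cotreatment; 0% = median of DMSO wells and 100% = median of geldanamycin control wells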
Mdm2 MdmX conf: human Mdm2/MdmX binding inhibition, confirmed. 55% of 10,000 active. inhibition, % at 8 µM. luminescent assay. AID 489028. shares compounds with Mdm2 MdmX PPI; in the data active means inhibition above about 40%
Full FLuc ctr: inhibits full-length luciferase, flagging false Mdm2/MdmX hits. AID 504607. shares compounds with Mdm2 MdmX PPI. 77% of 6,200 active. SaOS-2 full-length luciferase counterscreen, luminescence. inhibition, % at 8 µM;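 active means mean inhibition at 8 µM reaching about 37%, which flags the compound as non-specific, limit read from the data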;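 further: p53-null SaOS-2 cells with luciferase driven by a doxycycline-inducible promoter; compound on cells about two nights before reading with doxycycline added after day one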
Numbers without * were called inactive.

CCNC(=O)N1CCC(n2nccc2NC(=O)CCCc2ccccc2)CC1 was read as T cruzi repl -7, Mdm2 MdmX PPI 11, Beta cell apopt 1, SKKanGAS inh -7, CSC inhib -12 and Calb FLC 5.
For Cc1ccc(-c2nn(-c3ccccc3)c3[nH]c(=O)c(CNCc4ccccc4)cc23)cc1 the results were T cruzi repl 18, Mdm2 MdmX PPI 52*, Beta cell apopt -1, SKKanGAS inh 33, CSC inhib 53, Calb FLC 7 and Mdm2 MdmX conf 12.
For CCCCCCCCCCOC(=O)Cn1c(COc2ccccc2C)[n+](C)c2ccccc21 the results were T cruzi repl 65*, Mdm2 MdmX PPI 89*, Beta cell apopt 110*, SKKanGAS inh 83*, CSC inhib 106*, Calb FLC inconclusive, Mdm2 MdmX conf 69* and Full FLuc ctr 17.
COc1cccc(/C=N/NC(=O)c2cc3c(OC)ccc(OC)c3[nH]2)c1O was read as T cruzi repl 7, Mdm2 MdmX PPI 62*, Beta cell apopt 86*, SKKanGAS inh 106*, CSC inhib 103*, Calb FLC -19, Mdm2 MdmX conf 63* and Full FLuc ctr 38*.
`CCOC(=O)c1cnc(-n2nc(C)cc2C)nc1Nc1cccc(C(=O)O)c1` gave T cruzi repl 12, Mdm2 MdmX PPI -13, Beta cell apopt -4, SKKanGAS inh 11, CSC inhib 0 and Calb FLC 46.
Screening CCOC(=O)c1c(NC(=O)c2ccc(S(=O)(=O)N3CCOCC3)cc2)sc2c1CCN(C)C2 returned Mdm2 MdmX PPI 22, Beta cell apopt -3, SKKanGAS inh 3, CSC inhib 20 and Calb FLC -26.
For COc1ccc(-c2ccc3c(c2)S(=O)(=O)c2cccc(C(=O)NC4CC4)c2C3=O)cc1OC the results were Mdm2 MdmX PPI 72*, Beta cell apopt -4, CSC inhib -10, Mdm2 MdmX conf 52* and Full FLuc ctr 46*.
Screening CCOC(=O)N1CCN(c2cc(N3CCOCC3)c(F)cc2[N+](=O)[O-])CC1 returned T cruzi repl 5, Mdm2 MdmX PPI -11, Beta cell apopt 3, SKKanGAS inh -6, CSC inhib -5 and Calb FLC 2.
Screening CCCCCCN(C(=O)CCCCCN1C(=O)NC(c2ccc(-c3ccccc3)cc2)C(C(=O)OCc2ccccc2)=C1C)C(C)C(=O)NCCCC (stereo not drawn) returned T cruzi repl 36, Mdm2 MdmX PPI 19, Beta cell apopt 8, SKKanGAS inh 23, CSC inhib 3 and Calb FLC 1.
For COCCCNC(=S)Nc1cc2oc3ccccc3c2cc1OC the results were T cruzi repl -39, Mdm2 MdmX PPI 55*, Beta cell apopt -3, SKKanGAS inh -8, CSC inhib -4, Calb FLC -20, Mdm2 MdmX conf 41* and Full FLuc ctr 90*.
`Cc1ccc(N(CC(=O)NC2CCCCC2)C(=O)CCCC(=O)Nc2ccccn2)cc1` gave T cruzi repl 12, Mdm2 MdmX PPI 4, Beta cell apopt 0, SKKanGAS inh -1 and Calb FLC -4.
`CCOc1ccc(CCNC(=O)Cn2nc(C)n3cccc3c2=O)cc1OCC` gave T cruzi repl 10, Mdm2 MdmX PPI 8, Beta cell apopt -6, SKKanGAS inh 3, CSC inhib -2 and Calb FLC -11.
OCCN1CCN(CC(O)COc2ccc(C34CC5CC(CC(C5)C3)C4)cc2)CC1 (stereo not drawn) was read as T cruzi repl 33, Mdm2 MdmX PPI 95*, Beta cell apopt 47, SKKanGAS inh 19, CSC inhib 112*, Calb FLC 25, Mdm2 MdmX conf 73* and Full FLuc ctr 22.
O=C(C[n+]1cc(-c2ccccc2)n2c1CCC2)N1c2ccccc2Sc2ccccc21 was read as T cruzi repl 40, Mdm2 MdmX PPI -9, Beta cell apopt -1, SKKanGAS inh -2, CSC inhib -14 and Calb FLC -2.
For CN(C)CCOc1ccc(-c2c(-c3ccccc3)sc3ccccc23)cc1 the results were Mdm2 MdmX PPI 100*, Beta cell apopt 83*, CSC inhib 142* and Mdm2 MdmX conf 30.
O=C(CCN1C(=O)/C(=C/c2ccc(F)cc2)SC1=S)NNC(=O)c1ccncc1 was read as T cruzi repl 0, Mdm2 MdmX PPI 20, Beta cell apopt -3, SKKanGAS inh -2, CSC inhib 2 and Calb FLC 1.
Screening CCc1ccc(NC(=O)CSc2ccc(-c3ccccn3)nn2)cc1 returned T cruzi repl inconclusive, Mdm2 MdmX PPI 71*, Beta cell apopt 86*, SKKanGAS inh -1, CSC inhib 6, Calb FLC 11, Mdm2 MdmX conf 45* and Full FLuc ctr 73*.
Screening Cc1[nH]n2c(=O)cc(-c3ccc([N+](=O)[O-])cc3)nc2c1-c1ccccc1 returned T cruzi repl 4, Mdm2 MdmX PPI 66*, Beta cell apopt 3, SKKanGAS inh 102*, CSC inhib -9, Calb FLC -1, Mdm2 MdmX conf 66* and Full FLuc ctr 39*.
Screening CC(=O)c1sc(NC(=O)C2CCCN2S(=O)(=O)c2ccccc2F)nc1C (stereo not drawn) returned Mdm2 MdmX PPI 14.
For CCCCNC(=O)C(C)N(CCN(C)C)C(=O)CCCN1C(=O)NC(c2ccc([N+](=O)[O-])cc2)C(C(=O)OCc2ccccc2)=C1C (stereo not drawn) the results were Mdm2 MdmX PPI 68* and Mdm2 MdmX conf 23.
For Cc1cccc(N/N=C(\C(N)=O)C2=NC(C)(C)Cc3ccccc32)c1 the results were T cruzi repl 31, Mdm2 MdmX PPI 58*, Beta cell apopt -7, SKKanGAS inh -6, CSC inhib 76*, Calb FLC 12 and Mdm2 MdmX conf 35.
Screening CCN1CCN(CC2COc3ccccc3O2)CC1 (stereo not drawn) returned T cruzi repl 11, Mdm2 MdmX PPI -49, Beta cell apopt -6, SKKanGAS inh -2, CSC inhib -12 and Calb FLC -2.
`CN(C)c1nc(F)c(F)c(S(=O)(=O)c2ccccc2)c1F` gave T cruzi repl 45, Mdm2 MdmX PPI 18, Beta cell apopt 6, SKKanGAS inh 11, CSC inhib 3 and Calb FLC 8.
For COc1cc2nc(N(CCCN(C)C)C(=O)c3ccc(S(=O)(=O)N(C)C4CCCCC4)cc3)sc2cc1OC the results were T cruzi repl 50, Mdm2 MdmX PPI 17, SKKanGAS inh -2, CSC inhib 0 and Calb FLC 3.
Screening N#C/C(=C\C=C\c1ccccc1[N+](=O)[O-])c1nc(-c2ccc3c(c2)OCO3)cs1 returned T cruzi repl -13, Mdm2 MdmX PPI 63*, Beta cell apopt -1, SKKanGAS inh -2, CSC inhib -1, Calb FLC -11 and Mdm2 MdmX conf 7.

High-throughput results from PubChem.
